Data published in ChEMBL document CHEMBL5338759, “N-Phenyl-1-(phenylsulfonyl)-1H-1,2,4-triazol-3-amine as a New Class of HIV-1 Non-nucleoside Reverse Transcriptase Inhibitor” (J Med Chem, 2023).

Experiments:
[1] = Subacute toxicity in BALB/c mouse assessed as effect on liver weight at 25 to 250 mg/kg, IG measured daily for 30 days; assay type: organism-based; conditions: in vivo, po, 720 h, dose 25-250 mg/kg, time 30 day
[2] = Selectivity ratio of IC50 for antiviral activity against wild type HIV1 IIIB infected in human TZM-bl cells to IC50 for antiviral activity against HIV1 harboring K103N mutant infected in human TZM-bl cells; assay type: toxicity, cell-based; conditions: human immunodeficiency virus 1
Procedure, shortened: (§1)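 TZM-bl cells (2x10⁵/mL) with 15 µg/mL DEAE-dextran were infected with HIV-1 IIIB, A17 (K103N/Y181C) IIIB variant, or NL4-3-based NNRTI-resistant mutants. Compound was present at 0.05–500 nM (DMSO held constant, 0.005% or 0.05%) for 48 hr at 37°C, 5% CO₂.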

[3] = AUC (0 to infinity) in BALB/c mouse plasma at 250 mg/kg, IG measured at 0.5 to 24 hrs by HPLC-MS analysis; assay type: ADME, organism-based; design: time 0.5-24 hrs, dose 250 mg/kg, route ig; conditions: in vivo, po
Procedure, shortened: (§2)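 Mice averaging 20 g (24 animals) were fasted 1 h before and 1 h after dosing. They received 250 mg/kg as 0.5 ml suspension in 1% CMC, 0.05% Tween 80 by intragastric intubation. Blood and brain were taken after decapitation at 0.5, 1, 2, 3, 5, 8 and 24 h (3 per time point). Plasma was frozen at -20°C and brain at -120 °C. Quantification was by UPLC-HRMS (ESI+, EIC m/z 476.0691) against plasma-matrix standards. Parameters were derived by noncompartmental analysis; LLOQ 5 ng/ml, with values below it set to 2.5.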

[4] = Subacute toxicity in BALB/c mouse assessed as effect on lung weight at 25 to 250 mg/kg, IG measured daily for 30 days; assay type: organism-based; conditions: in vivo, po, 720 h, dose 25-250 mg/kg, time 30 day
[5] = Subacute toxicity in BALB/c mouse assessed as pathological change in stomach at 25 to 250 mg/kg, IG measured daily for 30 days by H and E staining based histological analysis; assay type: organism-based; conditions: in vivo, po, 720 h, dose 25-250 mg/kg, time 30 day
Procedure, shortened: (§3)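 Male Balb/C mice (17 per group) received 25 or 250 mg/kg intragastrically in 1% starch gel once daily for 30 days, against starch gel controls. Internal organs were examined macroscopically after the study. Sections were paraffin-embedded and stained with hematoxylin and eosin.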

[6] = Tmax in BALB/c mouse brain at 250 mg/kg, IG measured at 0.5 to 24 hrs by HPLC-MS analysis; assay type: ADME, organism-based; conditions: po, time 0.5-24 hrs; procedure, shortened: as §2
[7] = Subacute toxicity in BALB/c mouse assessed as pathological change in kidney at 25 to 250 mg/kg, IG measured daily for 30 days by H and E staining based histological analysis; assay type: organism-based; conditions: in vivo, po, 720 h, dose 25-250 mg/kg, time 30 day; procedure, shortened: as §3
[8] = Subacute toxicity in BALB/c mouse assessed as effect on pancreas weight at 25 to 250 mg/kg, IG measured daily for 30 days; assay type: organism-based; conditions: in vivo, po, 720 h, dose 25-250 mg/kg, time 30 day
[9] = Subacute toxicity in BALB/c mouse assessed as pathological change in lungs at 25 to 250 mg/kg, IG measured daily for 30 days by H and E staining based histological analysis; assay type: organism-based; conditions: in vivo, po, 720 h, dose 25-250 mg/kg, time 30 day; procedure, shortened: as §3
[10] = Subacute toxicity in BALB/c mouse assessed as pathological change in intestine at 25 to 250 mg/kg, IG measured daily for 30 days by H and E staining based histological analysis; assay type: organism-based; conditions: in vivo, po, 720 h, dose 25-250 mg/kg, time 30 day; procedure, shortened: as §3
[11] = Tmax in BALB/c mouse plasma at 250 mg/kg, IG measured at 0.5 to 24 hrs by HPLC-MS analysis; assay type: ADME, organism-based; conditions: in vivo, po, time 0.5-24 hrs; procedure, shortened: as §2
[12] = Cmax in BALB/c mouse plasma at 250 mg/kg, IG measured at 0.5 to 24 hrs by HPLC-MS analysis; assay type: ADME, organism-based; design: time lower 0.5 hrs, dose 250 mg/kg, time upper 24 hrs, route ig; conditions: in vivo, po
Procedure, shortened: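 Mice (~20 g; food withheld 1 h before and after dosing), single dose as 0.5 ml suspension in 1% CMC/0.05% Tween 80 by gavage. Three animals per time point (0.5–24 h). Heparinized plasma frozen at -20°C, quantified by UPLC-ESI(+)-QTOF-MS (EIC m/z 476.0691) against plasma-matrix standards. LLOQ 5 ng/ml, lower values set to 2.5 ng/ml. Noncompartmental analysis.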

[13] = Selectivity ratio of IC50 for antiviral activity against wild type HIV1 IIIB infected in human TZM-bl cells to IC50 for antiviral activity against HIV1 harboring A17 mutant infected in human TZM-bl cells; assay type: toxicity, cell-based; conditions: human immunodeficiency virus 1; procedure, shortened: as §1
[14] = Half life in BALB/c mouse brain at 250 mg/kg, IG measured at 0.5 to 24 hrs by HPLC-MS analysis; assay type: ADME, organism-based; conditions: in vivo, po, time 0.5-24 hrs; procedure, shortened: as §2
[15] = AUC (0 to infinity) in BALB/c mouse brain at 250 mg/kg, IG measured at 0.5 to 24 hrs by HPLC-MS analysis; assay type: ADME, organism-based; design: time upper 24 hrs, time lower 0.5 hrs, dose 250 mg/kg, route ig; conditions: po; procedure, shortened: as §2
[16] = tested on: Human immunodeficiency virus 1; experiment: Antiviral activity against HIV1 harboring A17 mutant infected in human TZM-bl cells; assay type: functional, organism-based; conditions: Human immunodeficiency virus 1, TZM-bl
Procedure, shortened: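 TZM-bl cells (2x10⁵/mL) were infected with mutant virus in the presence of 15 µg/mL DEAE-dextran. A17 (IIIB variant) was grown in H9 cells; the other mutants were NL4-3-based plasmids transfected into 293T cells, then expanded in H9 cells. Compounds were tested at 0.05–500 nM (DMSO constant within an assay) for 48 hr at 37°C. Read-out was luciferase RLU from lysed cells, with at least 6 replicates over multiple days.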

[17] = tested on: Human immunodeficiency virus; experiment: Antiviral activity against wild type HIV IIIB infected in human TZM-bl cells; assay type: functional, organism-based; conditions: Human immunodeficiency virus 1, IIIB
Procedure, shortened: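 TZM-bl cells (2x10⁵/mL) infected with HIV-1 IIIB grown in H9 cells, with 15 µg/mL DEAE-dextran; serial dilutions from 10 mM DMSO stocks, DMSO held constant (0.005% or 0.05%); 37°C, 5% CO₂, 48 hr; cells lysed, luciferase RLU read.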

[18] = Selectivity index, ratio of CC50 for cytotoxicity against human TZM-bl cells assessed as reduction in cell viability by MTS assay to EC50 for antiviral activity against wild type HIV1 IIIB infected in human TZM-bl cells; assay type: toxicity, cell-based; conditions: read-out: Ratio CC50/EC50
[19] = Subacute toxicity in BALB/c mouse assessed as reduction in […] level at 25 to 250 mg/kg, IG measured daily for 30 days; assay type: organism-based; conditions: in vivo, po, 720 h, dose 25-250 mg/kg, time 30 day
Procedure, shortened: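 Dosing was daily intragastric 25 or 250 mg/kg in 1% starch gel (0.2 ml/20 g) for 30 days in male Balb/C mice, 17 per group, with starch gel controls. After the final dose, mice were fasted for 2 h with water available, then bled. Serum was clotted for 30 min at room temperature and centrifuged at 3500 rpm. Total protein, urea, creatinine, AST, ALT and alkaline phosphatase were assayed and compared by Mann-Whitney with Holm-Šídák, p < 0.05.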

[20] = Acute toxicity in BALB/c mouse assessed as body weight gain at 2000 mg/kg, IG measured for 14 days; assay type: organism-based; conditions: in vivo, po, 336 h, time 14 day
Procedure, shortened: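 Male Balb/C mice, 5–6 weeks old and 19–21 g, were deprived of food and water for 1.5–2 h. They were given a single intragastric 2000 mg/kg dose at 0.5 ml/20 g, prepared just before use. Controls received 0.5 ml of 1% starch gel intragastrically. There were 5 mice per group, observed for 14 days for condition and weight; weight was compared by Šídák's multiple comparisons test.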

For `N#C/C=C/c1ccc2c(S(=O)(=O)n3nc(Nc4ccc(C#N)c(Cl)c4)nc3N)cccc2c1`, the Activity [1] was “Non-Toxic”, the “Ratio IC50” value [2] was 8.9 and the AUC [3] was 427.7 µg·h/mL. The Activity [4] was “Non-Toxic”, the Activity [5] was “Non-Toxic” and the Tmax [6] was 2 h. The Activity [7] was “Non-Toxic”, the Activity [8] was “Non-Toxic” and the Activity [9] was “Non-Toxic”. The Activity [10] was “Non-Toxic”, the Tmax [11] was 0.7 h and the Cmax [12] was 81.4 ng/mL. The “Ratio IC50” value [13] was 5.6, the t1/2 [14] was 11.5 h and the AUC(0-inf) [15] was 184 µg·h/mL. For the same compound, the EC50 [16] was 689 pM, the IC50 [16] was 1300 pM and the IC50 [17] was 310 pM. The selectivity ratio [18] was 10000, the Activity [19] was “Non-Toxic” and the Activity [20] was “Non-Toxic”.
